Reference: ChEMBL document CHEMBL4680184, “Simple amphiphilic α-hydrazido acids: Rational design, synthesis, and in vitro bioactivity profile of a novel class of potential antimicrobial compounds” (Eur J Med Chem, 2020)
In brackets after ≈: the same amount, converted by molar mass. Activity calls are given as the source filed them. No cut-off for these calls is given here.

What was measured:
Enterococcus faecalis [1] = test: Antibacterial activity against Enterococcus faecalis ATCC 29212 assessed as inhibition of visible growth after 24 hrs by broth microdilution method; assay type: functional
In short: (§1)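 Compounds dissolved in sterile water at the highest achievable concentration, then serially diluted in Mueller-Hinton II broth per CLSI broth microdilution. Strains grown 6 h in BHI, diluted in MHII to 1 × 10^6 cfu/mL final. Aerobic incubation 37 °C, 24 h; tetracycline internal control; bacteria-only growth controls. MIC = lowest concentration with no visible growth; triplicate.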

Enterococcus faecium [2] = test: Antibacterial activity against Enterococcus faecium 135562 (35C) assessed as inhibition of visible growth after 24 hrs by broth microdilution method; assay type: functional; in short: as §1
Staphylococcus aureus [3] = test: Antibacterial activity against Staphylococcus aureus ATCC 29213 assessed as inhibition of visible growth after 24 hrs by broth microdilution method; assay type: functional; in short: as §1
Escherichia coli [4] = test: Antibacterial activity against Escherichia coli ATCC 25922 assessed as inhibition of visible growth after 24 hrs by broth microdilution method; assay type: functional; in short: as §1
Pseudomonas aeruginosa [5] = test: Antibacterial activity against Pseudomonas aeruginosa ATCC 27853 assessed as inhibition of visible growth after 24 hrs by broth microdilution method; assay type: functional; in short: as §1
[6] = Hemolytic activity against human erythrocytes measured after 1 hr by microplate reader based spectrophotometric analysis; assay type: ADME, cell-based, Erythrocyte
In short: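 Heparinized fresh human blood washed three times in PBS pH 7.4 (1000 g, 10 min), resuspended ~20 vol %. Equal volume with 1:2 serial dilutions of compound in PBS, 1 h at 37 °C; PBS and 0.2 vol % Triton X-100 controls. Supernatant diluted 1:60, A350 read. HC50 from three- or four-parameter Hill fit; mean of three replicates.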

[7] = Therapeutic index, ratio of HC50 for human erythrocytes to MIC for Staphylococcus aureus ATCC 29213; assay type: toxicity; settings: read-out: TI
[8] = Therapeutic index, ratio of HC50 for human erythrocytes to MIC for Escherichia coli ATCC 25922; assay type: toxicity; settings: read-out: TI
Staphylococcus aureus [9] = test: Antibacterial activity against linezolid-methicillin-resistant Staphylococcus aureus AOUC 0915 assessed as inhibition of visible growth after 24 hrs by broth microdilution method; assay type: functional
In short: (§2)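 Broth microdilution per CLSI: strains grown 6 h in BHI broth, diluted in Mueller-Hinton II broth to 1 × 10^6 cfu/mL, mixed 1:1 with serial dilutions of compound in MHII (compounds dissolved in sterile water); aerobic incubation 37 °C, 24 h. MIC = lowest concentration with no visible growth. Tetracycline internal control; triplicate.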

Escherichia coli [10] = test: Antibacterial activity against gentamicin-colistin-resistant Escherichia coli 288328 assessed as inhibition of visible growth after 24 hrs by broth microdilution method; assay type: functional; in short: as §2
[11] = Therapeutic index, ratio of HC50 for human erythrocytes to MIC for linezolid-methicillin-resistant Staphylococcus aureus AOUC 0915; assay type: toxicity
In short: (§3)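 TI = HC50/MIC. HC50: washed heparinized human erythrocytes (~20 vol % in PBS pH 7.4) mixed 1:1 with 1:2 serial compound dilutions in PBS, 1 h at 37 °C; supernatant A350 read; PBS and 0.2 vol % Triton X-100 as 0 and 100% lysis; HC50 by Hill logistic regression, mean of three replicates.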

[12] = Therapeutic index, ratio of HC50 for human erythrocytes to MIC for gentamycin-colistin-resistant Escherichia coli 288328; assay type: toxicity; in short: as §3
Cell membrane [13] = test: Induction of outer membrane permeabilization in Escherichia coli ATCC 25922 assessed as increase in fluorescence intensity at 8 ug/ml measured every 1 sec for 10 mins by NPN-probe based assay; assay type: subcellular; settings: dose 8.0 µg/ml, in the assay text read “every 0.1 sec” for “every 1 sec”
In short: (§4)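 Midlog E. coli (6 h growth, 10^8 cells/mL) washed, resuspended in PBS pH 7.2, held at 4 °C, used within 3 h; equilibrated 15 min at 25 °C. NPN 1 µM working plus compound 8 µg/mL working. Fluorescence ex 350/em 420 nm, read every 0.1 s for 10 min; rate constant from exponential rise-to-maximum fit; probe-only, buffer controls.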

Cell membrane [14] = test: Induction of outer membrane permeabilization in gentamycin-colistin resistant Escherichia coli 288328 assessed as increase in fluorescence intensity at 8 ug/ml measured every 1 sec for 10 mins by NPN-probe based assay; assay type: subcellular; settings: dose 8.0 µg/ml, in the assay text read “every 0.1 sec” for “every 1 sec”; in short: as §4
Cell membrane [15] = test: Induction of inner membrane permeabilization in Escherichia coli ATCC 25922 assessed as increase in fluorescence intensity at 8 ug/ml measured every 1 sec for 10 mins by PI-probe based assay; assay type: subcellular; settings: dose 8.0 µg/ml, in the assay text read “every 0.1 sec” for “every 1 sec”
In short: (§5)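 Same washed midlog E. coli suspension (PBS pH 7.2, 10^8 cells/mL, 25 °C after 15 min equilibration). Propidium iodide 15 µM working with compound at 8 µg/mL working. Fluorescence ex 535/em 617 nm every 0.1 s over 10 min; rate constant from exponential rise-to-maximum fit; controls without cells or compound.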

Cell membrane [16] = test: Induction of inner membrane permeabilization in gentamycin-colistin resistant Escherichia coli 288328 assessed as increase in fluorescence intensity at 8 ug/ml measured every 1 sec for 10 mins by PI-probe based assay; assay type: subcellular; settings: dose 8.0 µg/ml, in the assay text read “every 0.1 sec” for “every 1 sec”; in short: as §5
Cell membrane [17] = test: Induction of outer membrane permeabilization in Escherichia coli ATCC 25922 assessed as rate constant by measuring NPN uptake at 8 ug/ml measured every 1 sec for 10 mins; assay type: subcellular; settings: dose 8.0 µg/ml, in the assay text read “every 0.1 sec” for “every 1 sec”; in short: as §4
Cell membrane [18] = test: Induction of outer membrane permeabilization in gentamycin-colistin resistant Escherichia coli 288328 assessed as rate constant by measuring NPN uptake at 8 ug/ml […]; settings: dose 8.0 µg/ml
Cell membrane [19] = test: Induction of inner membrane permeabilization in Escherichia coli ATCC 25922 assessed as rate constant by measuring PI uptake at 8 ug/ml […]; settings: dose 8.0 µg/ml
Cell membrane [20] = test: Induction of inner membrane permeabilization in gentamycin-colistin resistant Escherichia coli 288328 assessed as rate constant by measuring PI uptake at 8 ug/ml […]; settings: dose 8.0 µg/ml
Staphylococcus aureus [21] = test: Antibacterial activity against Staphylococcus aureus ATCC 29213 after preincubated with plasma for 6 hrs by broth microdilution method; assay type: functional, organism-based
[22] = Retention time of the compound by RP-HPLC analysis; assay type: physicochemical
In short: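 RP-HPLC on C18 column (5 µm, 200 × 4.6 mm), 0.5 mL/min; hydrochlorides at 0.5–1 mg/mL in water:2-propanol 70:30, gradient to 10:90 over 40 min, then 20 min at 10:90. Adjusted retention time = instrumental retention time minus hold-up time.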

[23] = Chemical stability of the compound in pH 7.4 phosphate buffered saline at 1 ug/ml assessed as compound degradation after 8 weeks; assay type: physicochemical; settings: buffer, pH 7.4, 1344 h, at 1 µg/mL
[24] = Chemical stability of the compound in pH 1.5 hydrochloride solution at 1 ug/ml assessed as compound degradation after 8 weeks; assay type: physicochemical; settings: buffer, pH 1.5, 1344 h, at 1 µg/mL
[25] = Chemical stability of the compound in hydrochloride water at 1 ug/ml assessed as compound degradation after 8 weeks; assay type: physicochemical; settings: buffer, 1344 h, at 1 µg/mL
Enterococcus faecium [26] = test: Antibacterial activity against Enterococcus faecium ATCC 135562 by broth microdilution method; assay type: functional; in short: as §1
Staphylococcus aureus [27] = test: Antibacterial activity against Staphylococcus aureus ATCC 29213 by broth microdilution method; assay type: functional; in short: as §1
Escherichia coli [28] = test: Antibacterial activity against Escherichia coli ATCC 25922 by broth microdilution method
Enterococcus faecalis [29] = test: Antibacterial activity against Enterococcus faecalis ATCC 29212; assay type: functional; in short: as §1
Staphylococcus aureus [30] = test: Antibacterial activity against Staphylococcus aureus ATCC 29213; assay type: functional; in short: as §2
Escherichia coli [31] = test: Antibacterial activity against Escherichia coli ATCC 25922; assay type: functional; in short: as §2
Pseudomonas aeruginosa [32] = test: microbe, parasite or virus in culture; settings: ATCC 27853

CCCCCCCCCCCCNC(=O)CN(NC(=O)C(C)(C)C)C(=O)CN.Cl
MIC (Enterococcus faecalis [1]): 8 µg/mL | MIC (Enterococcus faecium [2]): 8 µg/mL | MIC (Staphylococcus aureus [3]): 4 µg/mL | MIC (Escherichia coli [4]): 8 µg/mL | MIC (Pseudomonas aeruginosa [5]): 16 µg/mL | HC50 at 1 h [6]: 394 µg/mL | selectivity ratio [7]: 99 | selectivity ratio [8]: 49 | MIC (Staphylococcus aureus [9]): 4 µg/mL | MIC (Escherichia coli [10]): 8 µg/mL | selectivity ratio [11]: 99 | selectivity ratio [12]: 49 | Activity (Cell membrane [13]): Active | Activity (Cell membrane [14]): Active | Activity (Cell membrane [15]): Active | Activity (Cell membrane [16]): Active | Activity (Cell membrane [17]): 0.25 min⁻¹ | Activity (Cell membrane [18]): 0.31 min⁻¹ | Activity (Cell membrane [19]): 0.22 min⁻¹ | Activity (Cell membrane [20]): 0.24 min⁻¹ | Activity (Staphylococcus aureus [21]): Active | Retention_time [22]: 19.8 min

CCCCCCCCNC(=O)CN(NC(=O)CCCCCCC)C(=O)CN.Cl
Stabilty [23]: Stable | MIC (Enterococcus faecalis [1]): 32 µg/mL | MIC (Enterococcus faecium [2]): 16 µg/mL | MIC (Staphylococcus aureus [3]): 16 µg/mL | MIC (Escherichia coli [4]): 16 µg/mL | MIC (Pseudomonas aeruginosa [5]): 32 µg/mL | HC50 at 1 h [6]: 131 µg/mL | selectivity ratio [7]: 8.2 | selectivity ratio [8]: 8.2 | Activity (Staphylococcus aureus [21]): Active | Stabilty [24]: Stable | Stabilty [25]: Stable | Retention_time [22]: 17.8 min

H-GIGKFLKKAKKFGKAFVKILKK-NH2 [PEXIGANAN]
MIC (Enterococcus faecium [26]): 64 µg/mL | MIC (Staphylococcus aureus [27]): 8 µg/mL | MIC (Escherichia coli [28]): 16 µg/mL

CCCCCCCCCCCCNC(=O)CN(NC(=O)c1ccccc1)C(=O)CN.Cl
MIC (Enterococcus faecalis [1]): 4 µg/mL | MIC (Enterococcus faecium [2]): 4 µg/mL | MIC (Staphylococcus aureus [3]): 4 µg/mL | MIC (Escherichia coli [4]): 4 µg/mL | MIC (Pseudomonas aeruginosa [5]): 64 µg/mL | HC50 at 1 h [6]: 195 µg/mL | selectivity ratio [7]: 49 | selectivity ratio [8]: 49 | MIC (Staphylococcus aureus [9]): 4 µg/mL | MIC (Escherichia coli [10]): 4 µg/mL | selectivity ratio [11]: 49 | selectivity ratio [12]: 49 | Activity (Staphylococcus aureus [21]): Active | Retention_time [22]: 19.7 min

CN(C)[C@@H]1C(O)=C(C(N)=O)C(=O)[C@@]2(O)C(O)=C3C(=O)c4c(O)cccc4[C@@](C)(O)[C@H]3C[C@@H]12 [TETRACYCLINE]
MIC (Enterococcus faecalis [29]): 8 µg/mL (≈ 18 µM) | MIC (Staphylococcus aureus [30]): 0.12 µg/mL (≈ 0.27 µM) | MIC (Escherichia coli [31]): 0.5 µg/mL (≈ 1.13 µM) | MIC (Pseudomonas aeruginosa [32]): 8 µg/mL (≈ 18 µM)
